# Experimental data: ChEMBL document CHEMBL3232747, “Potential anti-angiogenesis effects of p-terphenyl compounds from Polyozellus multiplex” (J Nat Prod, 2014)
# The source made the active and inactive calls. The calls are words filed in the database; no cut-off is given here.
# Key:
# [1] = biological target: Vascular endothelial growth factor receptor 2 (Homo sapiens, UniProt P35968); assay: Inhibition of recombinant human VEGFR2
# How it was run: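 Recombinant VEGFR2 tyrosine kinase activity measured by ELISA using a universal tyrosine kinase assay kit; Ki8751 as positive control.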
# [2] = tested on: HUVEC; assay: Antiangiogenic activity in HUVEC assessed as inhibition of tubule network formation after 16 hrs by fluorescence microscopic technique; assay type: functional, cell-based; settings: Homo sapiens
# How it was run: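 HUVECs (passages 2–8) plated at 1.6 × 10^4 cells on polymerized Matrigel with test compound at 2.5, 5, 7.5 or 10 μM; suramin 10 μM as positive control. Incubated 16 h, 37 °C, 5% CO2. Calcein-AM stained, imaged by fluorescence microscopy at 4×, total tubule length quantified.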
# [3] = tested on: HUVEC; assay: Antiinvasive activity in HUVEC by matrigel assay at 2.5 uM after 22 hrs by fluorescence microscopic technique; assay type: functional, cell-based; settings: Homo sapiens
# How it was run: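 HUVECs starved 5 h in serum-free EBM-2 with 0.2% BSA, then 1 × 10^5 cells with compound (2.5 or 5 μM) loaded into inserts coated with 0.2 mg/mL Matrigel. Lower chamber: EBM-2, 0.2% BSA, 20 ng/mL VEGF, 1% FBS plus compound. After 22 h at 37 °C, invaded cells calcein-AM labeled, read at 494/517 nm; mean ± SD, n = 3.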
# [4] = tested on: HUVEC; assay: Growth inhibition of HUVEC by WST-8 assay; assay type: functional, cell-based; settings: Homo sapiens
# How it was run: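 HUVECs (passages 2–8), 3 × 10^3 cells/well on collagen, adhered 12 h in EGM-2, then 12 h in EGM-2 lacking VEGF and bFGF. VEGF (1 nM) plus compound added for 72 h at 37 °C, 5% CO2. WST-8 added 2 h, absorbance at 450 nm; Ki8751 as positive control.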
# Chain of Vascular endothelial growth factor receptor 2 (P35968 whole entry): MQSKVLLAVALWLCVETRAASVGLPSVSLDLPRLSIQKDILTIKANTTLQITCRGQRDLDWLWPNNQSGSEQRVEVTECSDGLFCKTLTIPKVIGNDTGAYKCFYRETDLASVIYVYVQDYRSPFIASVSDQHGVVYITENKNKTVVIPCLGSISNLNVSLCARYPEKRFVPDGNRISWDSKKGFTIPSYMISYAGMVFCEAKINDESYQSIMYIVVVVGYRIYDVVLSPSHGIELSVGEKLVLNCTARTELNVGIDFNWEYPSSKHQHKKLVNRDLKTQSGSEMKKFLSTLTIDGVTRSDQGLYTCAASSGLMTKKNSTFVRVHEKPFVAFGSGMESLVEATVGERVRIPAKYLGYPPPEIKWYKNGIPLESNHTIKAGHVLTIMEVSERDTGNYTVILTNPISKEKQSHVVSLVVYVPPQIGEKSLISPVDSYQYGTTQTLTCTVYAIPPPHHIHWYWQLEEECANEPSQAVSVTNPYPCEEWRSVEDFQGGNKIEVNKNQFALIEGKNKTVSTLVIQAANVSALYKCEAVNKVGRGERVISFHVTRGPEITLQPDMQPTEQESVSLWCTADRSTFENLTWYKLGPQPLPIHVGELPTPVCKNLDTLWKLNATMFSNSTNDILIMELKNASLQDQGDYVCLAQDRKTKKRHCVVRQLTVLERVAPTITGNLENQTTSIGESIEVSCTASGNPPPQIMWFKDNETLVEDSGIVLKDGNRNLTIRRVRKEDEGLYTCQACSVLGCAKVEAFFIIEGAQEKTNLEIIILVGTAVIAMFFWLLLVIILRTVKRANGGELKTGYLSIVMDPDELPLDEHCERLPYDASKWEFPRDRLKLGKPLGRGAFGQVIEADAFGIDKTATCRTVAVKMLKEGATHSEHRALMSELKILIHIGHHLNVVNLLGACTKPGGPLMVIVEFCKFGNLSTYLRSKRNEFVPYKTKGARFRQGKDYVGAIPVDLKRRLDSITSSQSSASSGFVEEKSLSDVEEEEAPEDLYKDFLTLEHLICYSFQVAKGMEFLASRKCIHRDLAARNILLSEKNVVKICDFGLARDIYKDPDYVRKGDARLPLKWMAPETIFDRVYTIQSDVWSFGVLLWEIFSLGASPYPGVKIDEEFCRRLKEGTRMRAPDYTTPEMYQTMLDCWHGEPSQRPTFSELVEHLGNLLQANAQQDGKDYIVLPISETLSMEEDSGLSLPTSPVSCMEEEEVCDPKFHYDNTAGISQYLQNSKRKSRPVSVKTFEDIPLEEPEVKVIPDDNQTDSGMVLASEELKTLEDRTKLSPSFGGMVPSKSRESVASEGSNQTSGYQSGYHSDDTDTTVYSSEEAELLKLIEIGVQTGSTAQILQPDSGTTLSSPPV
IC50 [1] [µM],Compound,inhibition [2],inhibition [3],IC50 [4] [µM]
70,O=C1c2oc3cc(O)c(O)cc3c2C(=O)c2oc3cc(O)c(O)cc3c21,Dose-dependent effect,Active,3.4
52,CC(=O)CC1(O)C(=O)c2c(oc3cc(O)c(O)cc23)-c2oc3cc(O)c(O)cc3c21 (racemic),inactive,,21.4
32,O=C1C(=O)c2c(oc3cc(O)c(O)cc23)-c2oc3cc(O)c(O)cc3c21,Dose-dependent effect,Active,7.6
66,CC(=O)Oc1c2oc3cc(O)c(O)cc3c2c(OC(C)=O)c2oc3cc(O)c(O)cc3c12 [POLYOZELLIN],inactive,,10.2
2.4,COc1cc2nccc(Oc3ccc(NC(=O)Nc4ccc(F)cc4F)c(F)c3)c2cc1OC,,,1.4
